From paper PMC10556424 (RSC Advances, 2023)
Read-outs that look alike come from different tables or passages of the source.

What was measured:
[1] = system: HBV DNA in HBV-expressed HepG2.2.15 cells; assay: In vitro anti-HBV activity in HepG2.2.15 cell line; type: cell-based; details: Hepatitis B virus; for activity at 1 µM: HepG2.2.15, 144 h, read-out: % HBV DNA remaining
Procedure, shortened: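 HepG2.2.15 cells were seeded at 5 × 10^5 per well in high-glucose DMEM with 10% heat-inactivated FBS, 300 mg L−1 G418, 1% non-essential amino acids and antibiotic–antimycotic, then held overnight at 37 °C, 5% CO2. Compound or 0.5% DMSO was given for 3 days, then renewed for 3 more days. Intracellular HBV DNA was measured by qPCR as % remaining versus vehicle; EC50 came from a 4-parameter nonlinear fit.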

[2] = In vitro microsomal stability; type: in vitro ADME; details: human liver microsomes, 1 μM
Procedure, shortened: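 Compound (1 μM) with pooled human liver microsomes (0.4 mg mL−1) in 100 mM potassium phosphate, pH 7.4, with 3.3 mM MgCl2 and 1.3 mM β-NADPH. Organic solvent was ≤1%, at 37 °C. Time-point samples were quenched with ice-cold acetonitrile containing internal standard, centrifuged, and the supernatants analysed by LC-MS/MS. Results are intrinsic clearance.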

[3] = system: all tested CYPs: CYP1A2, CYP2A6, CYP2B6, CYP2C8, CYP2C9, CYP2C19, CYP2D6, CYP2E1, CYP3A4/5; assay: CYP450 inhibition in human liver microsomes, all tested CYPs; type: in vitro ADME; details: pooled human liver microsomes, pH 7.4
Procedure, shortened: (§1)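 Test compound at 10 μM with pooled human liver microsomes (0.2 mg mL−1) and a cocktail of 10 CYP probe substrates. Buffer was 100 mM potassium phosphate, pH 7.4, with 3.3 mM MgCl2, at 37 °C. β-NADPH (1.3 mM) started the reaction. After 10 min, ice-cold 3% formic acid in 5% acetonitrile stopped it. Centrifuged samples went to LC-MS/MS; each metabolite's formation is given as % inhibition versus control.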

[4] = target: T1, CYP2B6 (Homo sapiens, UniProt P20813); assay: CYP450 inhibition in human liver microsomes; type: in vitro ADME; details: pooled human liver microsomes, pH 7.4, probe bupropion (12 μM)
T1 sequence (P20813 1-491): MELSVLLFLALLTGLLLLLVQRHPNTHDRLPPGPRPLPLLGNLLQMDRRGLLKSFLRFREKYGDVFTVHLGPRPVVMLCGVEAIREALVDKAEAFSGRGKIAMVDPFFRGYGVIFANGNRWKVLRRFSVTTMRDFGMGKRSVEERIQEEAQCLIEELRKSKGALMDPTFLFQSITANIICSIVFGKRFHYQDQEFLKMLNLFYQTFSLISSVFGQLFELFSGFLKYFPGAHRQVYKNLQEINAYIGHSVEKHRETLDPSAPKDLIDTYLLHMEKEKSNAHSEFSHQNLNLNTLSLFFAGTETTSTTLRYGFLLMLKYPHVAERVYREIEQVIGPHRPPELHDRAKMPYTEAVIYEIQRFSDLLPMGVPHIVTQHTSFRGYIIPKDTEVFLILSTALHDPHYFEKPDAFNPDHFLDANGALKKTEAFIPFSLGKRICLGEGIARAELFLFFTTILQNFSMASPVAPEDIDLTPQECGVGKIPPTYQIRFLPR
Procedure, shortened: as §1

[5] = target: CYP2C19 (Homo sapiens, UniProt P33261); assay: CYP450 inhibition in human liver microsomes; type: in vitro ADME; details: pooled human liver microsomes, pH 7.4, probe (S)-mephenytoin (50 μM)
Procedure, shortened: as §1

[6] = Site of oxidative metabolism; type: in vitro ADME; details: ESI file S2
[7] = target: CYP2C9 (Homo sapiens, UniProt P11712); assay: CYP450 inhibition in human liver microsomes; type: in vitro ADME; details: pooled human liver microsomes, pH 7.4, probe tolbutamide (100 μM)
Procedure, shortened: as §1

[8] = target: CYP2D6 (Homo sapiens, UniProt P10635); assay: CYP450 inhibition in human liver microsomes; type: in vitro ADME; details: pooled human liver microsomes, pH 7.4, probe dextromethorphan (2.5 μM)
Procedure, shortened: as §1

[9] = Pharmacokinetic studies in rats; type: in vivo; details: male, Sprague-Dawley, rat, plasma; for clearance: iv, 0.5 mg/kg; for bioavailability: po, 2 mg/kg
Procedure, shortened: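 Male Sprague-Dawley rats got a single IV bolus (0.5 mg kg−1, in 10% DMSO in 20% hydroxypropyl methyl β-cyclodextrin) or oral gavage (2 mg kg−1, in 40% polyethylene glycol in water). Plasma was taken pre-dose and up to 24 h and assayed by LC-MS/MS. CL and F came from non-compartmental analysis.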

[10] = system: HBV; details: cited from earlier work
[11] = HepG2.2.15, read-out: HBV DNA inhibition EC50

Chain of CYP2C9 (P11712 whole entry): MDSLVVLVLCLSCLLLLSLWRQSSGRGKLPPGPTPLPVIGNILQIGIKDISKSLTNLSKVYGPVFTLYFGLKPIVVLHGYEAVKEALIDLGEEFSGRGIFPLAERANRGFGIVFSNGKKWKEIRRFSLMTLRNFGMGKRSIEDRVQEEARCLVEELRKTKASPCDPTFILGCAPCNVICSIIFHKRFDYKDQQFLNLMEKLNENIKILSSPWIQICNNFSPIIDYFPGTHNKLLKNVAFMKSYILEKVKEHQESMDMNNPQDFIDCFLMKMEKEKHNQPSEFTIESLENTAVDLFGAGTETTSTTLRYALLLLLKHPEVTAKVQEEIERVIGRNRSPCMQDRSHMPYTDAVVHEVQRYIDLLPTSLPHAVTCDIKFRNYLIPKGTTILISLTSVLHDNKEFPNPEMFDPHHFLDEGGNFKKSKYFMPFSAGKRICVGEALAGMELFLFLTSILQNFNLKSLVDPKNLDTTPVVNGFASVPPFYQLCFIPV
Chain of CYP2D6 (P10635 whole entry): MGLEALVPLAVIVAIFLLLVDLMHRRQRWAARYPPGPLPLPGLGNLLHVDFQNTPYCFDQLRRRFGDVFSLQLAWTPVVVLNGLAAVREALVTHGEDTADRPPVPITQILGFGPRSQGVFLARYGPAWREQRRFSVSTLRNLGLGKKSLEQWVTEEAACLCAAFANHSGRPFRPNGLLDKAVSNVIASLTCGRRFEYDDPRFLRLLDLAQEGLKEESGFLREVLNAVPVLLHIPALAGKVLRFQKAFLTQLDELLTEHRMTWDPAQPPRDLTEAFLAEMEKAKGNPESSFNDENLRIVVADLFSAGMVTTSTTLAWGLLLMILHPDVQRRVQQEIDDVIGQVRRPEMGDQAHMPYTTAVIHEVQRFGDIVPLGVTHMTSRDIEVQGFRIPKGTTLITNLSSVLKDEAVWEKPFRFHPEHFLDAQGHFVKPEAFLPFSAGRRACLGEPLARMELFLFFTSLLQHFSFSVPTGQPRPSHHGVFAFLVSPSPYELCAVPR
Chain of CYP2C19 (P33261 whole entry): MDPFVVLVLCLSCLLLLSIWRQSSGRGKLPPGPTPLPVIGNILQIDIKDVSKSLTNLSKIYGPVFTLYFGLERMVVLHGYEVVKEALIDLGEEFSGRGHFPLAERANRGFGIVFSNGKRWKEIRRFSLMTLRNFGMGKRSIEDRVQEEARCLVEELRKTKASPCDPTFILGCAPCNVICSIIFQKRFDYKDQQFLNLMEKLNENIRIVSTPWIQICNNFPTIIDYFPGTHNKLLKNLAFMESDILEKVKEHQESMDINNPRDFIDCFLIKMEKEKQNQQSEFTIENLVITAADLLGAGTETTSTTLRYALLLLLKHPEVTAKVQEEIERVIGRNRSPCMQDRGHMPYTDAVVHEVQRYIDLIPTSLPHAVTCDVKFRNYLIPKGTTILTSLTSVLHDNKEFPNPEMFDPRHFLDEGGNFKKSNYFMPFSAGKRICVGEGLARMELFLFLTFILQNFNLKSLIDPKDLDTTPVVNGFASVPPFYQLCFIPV

Compound | CLint ([2]; Table 3) | inhibition at 10 min, 10 µM [4] | inhibition at 10 min, 10 µM [7] | EC50 [1, 11] | CLint ([2]; Table 4) | activity at 1 µM [1] | also measured
O=C(Nc1cc(F)c(F)c(F)c1)[C@H]1CCN(C(=O)c2ccc(-c3cccnc3)[nH]2)C1 [CU05, (S)-1-(5-(Pyridin-3-yl)-1H-pyrrole-2-carbonyl)-N-(3,4,5-trifluorophenyl)pyrrolidine-3-carboxamide] | 2.9 μL per min per mg protein | 65% | 87% |  |  | 47% | 
O=C(Nc1cc(F)c(F)c(F)c1)[C@H]1CCN(C(=O)c2ccc(-c3ccncc3)[nH]2)C1 [CU06, (S)-1-(5-(Pyridin-4-yl)-1H-pyrrole-2-carbonyl)-N-(3,4,5-trifluorophenyl)pyrrolidine-3-carboxamide] | 4.6 μL per min per mg protein | 81% | 67% |  |  | 28% | inhibition at 10 min, 10 µM [8]: 89%
Cc1ncnc(C)c1-c1ccc(C(=O)N2CC[C@H](C(=O)Nc3ccc(F)c(Cl)c3)C2)[nH]1 [CU12, (S)–N-(3-Chloro-4-fluorophenyl)-1-(5-(4,6-dimethylpyrimidin-5-yl)-1H-pyrrole-2-carbonyl)pyrrolidine-3-carboxamide] |  |  |  | 18.2 ± 2 nM | 3.6 μL per min per mg protein |  | 
Cc1ncnc(C)c1-c1ccc(C(=O)N2CC[C@H](C(=O)Nc3cc(F)c(F)c(F)c3)[C@@H]2C)[nH]1 [CU13, (2S,3S)-1-(5-(4,6-Dimethylpyrimidin-5-yl)-1H-pyrrole-2-carbonyl)-2-methyl-N-(3,4,5-trifluorophenyl)pyrrolidine-3-carboxamide] |  |  |  | 17.8 ± 3 nM | 2.1 μL per min per mg protein |  | 
Cc1ncnc(C)c1-c1ccc(C(=O)N2CC[C@H](C(=O)Nc3ccc(F)c(Cl)c3)[C@@H]2C)[nH]1 [CU14, (2S,3S)–N-(3-Chloro-4-fluorophenyl)-1-(5-(4,6-dimethylpyrimidin-5-yl)-1H-pyrrole-2-carbonyl)-2-methylpyrrolidine-3-carboxamide] |  |  |  | 13.2 ± 2 nM | 2.9 μL per min per mg protein |  | clearance [9]: 12.3 mL/min/kg; bioavailability [9]: 66%
Cc1cc(NC(=O)[C@H]2CCN(C(=O)c3ccc(-c4c(C)ncnc4C)[nH]3)[C@H]2C)ccc1F [CU15, (2S,3S)-1-(5-(4,6-Dimethylpyrimidin-5-yl)-1H-pyrrole-2-carbonyl)-N-(4-fluoro-3-methylphenyl)-2-methylpyrrolidine-3-carboxamide] |  |  |  | 8.6 ± 2 nM | 4.9 μL per min per mg protein |  | EC50 ([1]; HepG2.2.15): < 10 nM; clearance [9]: 20 mL/min/kg; bioavailability [9]: 44%
Cc1cc(NC(=O)[C@H]2CCN(C(=O)c3ccc(-c4c(C)n[nH]c4C)[nH]3)[C@H]2C)ccc1F [CU16, (2S,3S)-1-(5-(3,5-Dimethyl-1H-pyrazol-4-yl)-1H-pyrrole-2-carbonyl)-N-(4-fluoro-3-methylphenyl)-2-methylpyrrolidine-3-carboxamide] |  |  |  | 14.9 ± 3 nM | 11.7 μL per min per mg protein |  | 
C[C@H](NS(=O)(=O)c1cc(C(=O)Nc2ccc(F)c(C#N)c2)n(C)c1)C(F)(F)F [JNJ-6379] |  |  |  |  |  |  | pEC 50 [10]: 7.22 (ref. [15])

The next lines start with results.

CLint ([2]; Table 3) | inhibition at 10 min, 10 µM [4] | inhibition at 10 min, 10 µM [7] | EC50 [1, 11] | CLint ([2]; Table 4) | Compound | activity at 1 µM [1] | also measured
14.4 μL per min per mg protein |  |  |  |  | Cc1ccc(C(=O)N2CC[C@H](C(=O)Nc3cc(F)c(F)c(F)c3)C2)[nH]1 [CU01, (S)-1-(5-Methyl-1H-pyrrole-2-carbonyl)-N-(3,4,5-trifluorophenyl)pyrrolidine-3-carboxamide] | 59% | inhibition at 10 min, 10 µM [3]: < 20%
14.5 μL per min per mg protein | 50% |  |  |  | O=C(Nc1cc(F)c(F)c(F)c1)[C@H]1CCN(C(=O)c2ccc(C3CC3)[nH]2)C1 [CU02, (S)-1-(5-cyclopropyl-1H-pyrrole-2-carbonyl)-N-(3,4,5-trifluorophenyl)pyrrolidine-3-carboxamide] | 48% | inhibition at 10 min, 10 µM [5]: 53%; Site of oxidative metabolic reactions [6]: oxidative metabolic reactions primarily occurred on the R group
9.2 μL per min per mg protein |  | 62% |  |  | O=C(Nc1cc(F)c(F)c(F)c1)[C@H]1CCN(C(=O)c2cc3ccccc3[nH]2)C1 [CU03, (S)-1-(1H-Indole-2-carbonyl)-N-(3,4,5-trifluorophenyl)pyrrolidine-3-carboxamide] | 44% | EC50 ([1]; HepG2.2.15): 447 nM; inhibition at 10 min, 10 µM [5]: 63%; inhibition at 10 min, 10 µM [8]: 51%; Site of oxidative metabolic reactions [6]: oxidative metabolic reactions primarily occurred on the R group
6.2 μL per min per mg protein |  |  |  |  | O=C(Nc1cc(F)c(F)c(F)c1)[C@H]1CCN(C(=O)c2ccc(-c3ccccn3)[nH]2)C1 [CU07, (S)-1-(5-(Pyridin-2-yl)-1H-pyrrole-2-carbonyl)-N-(3,4,5-trifluorophenyl)pyrrolidine-3-carboxamide] | 77% | inhibition at 10 min, 10 µM [3]: < 20%
0.5 μL per min per mg protein | 61% | 53% |  |  | O=C(Nc1cc(F)c(F)c(F)c1)[C@H]1CCN(C(=O)c2ccc(-c3cncnc3)[nH]2)C1 [CU08, (S)-1-(5-(Pyrimidin-5-yl)-1H-pyrrole-2-carbonyl)-N-(3,4,5-trifluorophenyl)pyrrolidine-3-carboxamide] | 43% | 
